# According to publication PMC11094418 (Clinical Cancer Research, 2024):
# Key:
# [1] = tested on: HCT116 KRAS-mutant colorectal cancer xenograft model; assay: HCT116 xenograft in Balb/c nude mice; format: in vivo; conditions: 42 days
# In short: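 Female Balb/c nude mice aged 6–9 weeks, inoculated subcutaneously with 5 million HCT116 cells and randomized at 100–150 mm3. Groups received vehicle, oral test compound (0.5% methylcellulose + 0.1% Tween80 suspension), an i.p. chemotherapy agent in saline, or the combination for 42 days. Tumor volume and body weight were measured twice weekly. Mean ± SEM, n=7–8/group.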
# [2] = phase Ib safety: onvansertib-related AEs; format: in vivo, human; conditions: all dose levels
# In short: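 Oral test compound was dose-escalated (3+3 design; 12, 15, 18 mg/m2) on days 1–5 and 15–19 of 28-day cycles. It was given with FOLFIRI and bevacizumab 5 mg/kg i.v. on days 1 and 15. Patients receiving ≥1 dose were evaluable. AEs were graded by NCI CTCAE v4.03, investigators assigned causality, and data were summarized descriptively.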
# [3] = phase Ib pharmacokinetics, plasma, day 5 of cycle 1, LC/MS-MS; format: in vivo, human
# In short: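 Oral test compound was given on days 1–5 and 15–19 of 28-day cycles with FOLFIRI/bevacizumab. Blood was drawn on cycle 1 day 5 at predose and at 1, 2, 3, 4, 8, 24, 48 and 72 h postdose. Plasma drug concentrations were measured by LC/MS-MS, and pharmacokinetic parameters were calculated from these.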
# [4] = tested on: DLD1 isogenic KRAS^WT/G13D (KRAS MUT) and KRAS^WT/− (KRAS WT) colorectal cancer cells; assay: proliferation assay, cell viability by CellTiterGlo; format: cell-based; conditions: 72 hours, Fig. 1A
# [5] = tested on: DLD1 isogenic KRAS^WT/G13D (KRAS MUT) and KRAS^WT/− (KRAS WT) colorectal cancer cells; assay: analysis of mitotic cells by flow cytometry; format: cell-based; conditions: 100 nmol/L, 24 hours, Fig. 1B
# [6] = cited from earlier work
smiles,measurement,setting,value
"CCc1c2c(nc3ccc(OC(=O)N4CCC(N5CCCCC5)CC4)cc13)-c1cc3c(c(=O)n1C2)COC(=O)[C@]3(O)CC [irinotecan, reference compound]",tumor growth compared with the vehicle-treated group,"[1]; intraperitoneally, 5 mg/kg, twice a week",significantly reduced tumor growth
CN1CCN(c2ccc(OC(F)(F)F)c(Nc3ncc4c(n3)-c3c(c(C(N)=O)nn3CCO)CC4)c2)CC1 [onvansertib],"G3/G4 neutropenia, patients",[2],28%
same,"diarrhea, patients",[2],50%
same,"fatigue, patients",[2],44%
same,"nausea, patients",[2],50%
same,number of onvansertib-related G3 or G4 AEs,[2],15
same,"vomiting, patients",[2],22%
same,AUC0–24,"[3]; 12 mg/m^2, mean ± SD","2,020 ± 880 ng/mL.hours"
same,Cmax,"[3]; 12 mg/m^2, mean ± SD",163 ± 82 ng/mL
same,Tmax,"[3]; 12 mg/m^2, mean ± SD",5.29 ± 8.32 h
same,t1/2,"[3]; 12 mg/m^2, mean ± SD",13.8 ± 2.1 h
same,AUC0–24,"[3]; 15 mg/m^2, mean ± SD","1,520 ± 650 ng/mL.hours"
same,Cmax,"[3]; 15 mg/m^2, mean ± SD",169 ± 64 ng/mL
same,Tmax,"[3]; 15 mg/m^2, mean ± SD",1.80 ± 0.84 h
same,t1/2,"[3]; 15 mg/m^2, mean ± SD",13.9 ± 4.3 h
same,AUC0–24,"[3]; 18 mg/m^2, mean ± SD","2,290 ± 730 ng/mL.hours"
same,Cmax,"[3]; 18 mg/m^2, mean ± SD",191 ± 25 ng/mL
same,Tmax,"[3]; 18 mg/m^2, mean ± SD",2.40 ± 1.20 h
same,t1/2,"[3]; 18 mg/m^2, mean ± SD",13.8 ± 2.3 h
same,terminal half-life in plasma,[3]; all dose levels,around 14 hours
same,cell death in DLD1 KRAS MUT cells compared with KRAS WT cells,[4],increased
same,mitotic arrest in DLD1 KRAS MUT cells compared with KRAS WT cells,[5],increased
same,tumor growth compared with the vehicle-treated group,"[1]; oral, 45 mg/kg, daily",significantly reduced tumor growth
same,human half-life,[6]; oral,approximately 24 hours
same,dose-limiting toxicities (DLT),"[6]; single agent, 6, 12, and 24 mg/m^2/day for 5 out of 21 days",no dose-limiting toxicities
